Assay results reported in paper PMC5114201 (Drugs in R&D, 2016).
Ends that are not written are not given here.

Columns and labels:
Caco-2 monolayer = conditions: cited from earlier work
[1] = intravenously administered into rats; ref unpublished preclinical toxicological data; cited from earlier work
Safety and tolerability = format: in vivo, human; conditions: healthy subjects, 12-lead ECG at 1, 3, 6 and 12 h post dose, all cohorts
Outline: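 Single-blind, randomized, placebo-controlled dose escalation in healthy adults. Each cohort of six had four on drug and two on sterile-water placebo. Drug was dissolved in sterile water and drunk standing, then 200 ml water, at 08:00 after fasting from midnight. A 12-lead ECG was taken pre-dose and at 1, 3, 6 and 12 h. Vital signs and clinical laboratory tests were also monitored.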

[2] = Vital signs after single oral dose, phase I study; format: in vivo, human; conditions: 24 h post dose, healthy subjects, mean ± SD, n = 4
Outline: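 In cohorts of four drug and two placebo (sterile water) subjects, a single oral solution was taken at 08:00 after an overnight fast, followed by 200 ml water. Blood pressure, heart rate, pulse oximetry, temperature and breathing rate were recorded pre-dose and at 0.25–24 h post dose. Values were reported as mean ± SD (range) and compared against placebo.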

[3] = Urinalysis, phase I study; format: in vivo, human; conditions: healthy subjects, n = 4
Outline: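 Healthy volunteers were randomized within each dose cohort to oral drug solution in sterile water (four subjects) or sterile-water placebo (two subjects). They fasted from midnight, were dosed at 08:00 and had no food for 2 h afterwards. Urinalysis was done before dosing and 24 h after. Dipstick-type read-outs were compared with normal ranges or indications.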

[4] = 0.08 mg/kg single oral dose, 0 h pre dose (baseline)
[5] = 0.08 mg/kg single oral dose, 24 h post dose
[6] = 0.7 mg/kg single oral dose, 0 h pre dose (baseline)
[7] = 0.7 mg/kg single oral dose, 24 h post dose

## RVYIHPFHL [DAA-I, Des-aspartate-angiotensin I]
Caco-2 monolayer
  Transport across Caco-2 monolayer: cross the Caco-2 monolayer via passive diffusion
[1]
  Time to degradation by plasma enzymes: 2 to 5 min
Safety and tolerability
  ECGs: normal
[2]; 0.08 mg/kg single oral dose
  Blood pressure, diastolic: 68 ± 5 mmHg
  Blood pressure, systolic: 120 ± 4 mmHg
[2]; 0.7 mg/kg single oral dose
  Blood pressure, diastolic: 67 ± 7 mmHg
  Blood pressure, systolic: 114 ± 7 mmHg
[3]; [4]
  Urine bilirubin: Negative
  Urine glucose: Normal
  Urine haemoglobin: Negative
  Urine ketones: Negative
  Urine nitrite: Negative
  Urine protein: Negative
  Urine urobilinogen: Normal
[3]; [5]
  Urine bilirubin: Negative
  Urine glucose: Normal
  Urine haemoglobin: Negative
  Urine ketones: Negative
  Urine nitrite: Negative
  Urine protein: Negative
  Urine urobilinogen: Normal
[3]; [6]
  Urine bilirubin: Negative
  Urine glucose: normal
  Urine haemoglobin: Negative
  Urine ketones: Negative
  Urine nitrite: Negative
  Urine protein: Negative
  Urine urobilinogen: Normal
[3]; [7]
  Urine bilirubin: Negative
  Urine glucose: normal
  Urine haemoglobin: Negative
  Urine ketones: Negative
  Urine nitrite: Negative
  Urine protein: Negative
  Urine urobilinogen: Normal
